Experimental data taken from ChEMBL document CHEMBL2375244 (J Med Chem, 2013).

How the values were obtained:
CDK2/Cyclin A2 [1] = molecular target: T1, CDK2/Cyclin A2 (Homo sapiens, UniProt P24941); assay: Inhibition of human CDK2/Cyclin A2 using PKTPKKAKKL as substrate by fluorescence assay; type: protein-complex assay
BT-549 = assay: Cytotoxicity against human BT549 cells after 72 hrs by resazurin/resorufin-based fluorescence assay; type: functional, cell-based; details: BT-549, 72 h
Summary of the method: (§1)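 CellTiter-Blue viability: 1200 cells per well seeded, incubated overnight at 37 °C, 5% CO₂; drugs serially diluted 2:3 in medium, four replicate wells per concentration plus four diluent-only control wells; 72 h exposure; resazurin reduction to resorufin read by fluorescence (579 nm ex/584 nm em). IC50 is the average of three data sets, each using nine concentrations between 0.004 μM and 12.5 μM.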

[2] = Cytotoxicity against human RPMI18226 cells after 72 hrs by resazurin/resorufin-based fluorescence assay; type: functional, cell-based; details: RPMI18226, 72 h
SW872 = assay: Cytotoxicity against human SW872 cells after 72 hrs by resazurin/resorufin-based fluorescence assay; type: functional, cell-based; details: SW872, 72 h
MCF7 = assay: Cytotoxicity against human MCF7 cells after 72 hrs by resazurin/resorufin-based fluorescence assay; type: functional, cell-based; details: MCF7, 72 h
HOS-TE85 = assay: Cytotoxicity against human MNNG-HOS cells after 72 hrs by resazurin/resorufin-based fluorescence assay; type: functional, cell-based; details: HOS-TE85, 72 h
[3] = Cytotoxicity against human MDA-MB-436 cells after 72 hrs by resazurin/resorufin-based fluorescence assay; type: functional, cell-based; details: MDA-MB-436, 72 h
U-266 = assay: Cytotoxicity against human U266 cells after 72 hrs by resazurin/resorufin-based fluorescence assay; type: functional, cell-based; details: U-266, 72 h
[4] = Cytotoxicity against human NCI-H929 cells after 72 hrs by resazurin/resorufin-based fluorescence assay; type: functional, cell-based; details: NCI-H929, 72 h
MDA-MB-231 = assay: Cytotoxicity against human MDA-MB-231 cells after 72 hrs by resazurin/resorufin-based fluorescence assay; type: functional, cell-based; details: MDA-MB-231, 72 h
SK-UT-1 = assay: Cytotoxicity against human SK-UT-1 cells after 72 hrs by resazurin/resorufin-based fluorescence assay; type: functional, cell-based; details: SK-UT-1, 72 h
T47D = assay: Cytotoxicity against human T47D cells after 72 hrs by resazurin/resorufin-based fluorescence assay; type: functional, cell-based
SK-ES1 = assay: Cytotoxicity against human SK-ES-1 cells after 72 hrs by resazurin/resorufin-based fluorescence assay; type: functional, cell-based; details: SK-ES1, 72 h
A673 = assay: Cytotoxicity against human A673 cells after 72 hrs by resazurin/resorufin-based fluorescence assay; type: functional, cell-based; details: A673, 72 h
SK-BR-3 = assay: Cytotoxicity against human SK-BR-3 cells after 72 hrs by resazurin/resorufin-based fluorescence assay; type: functional, cell-based; details: SK-BR-3, 72 h; summary of the method: as §1
CDK2/Cyclin A2 [5] = molecular target: T1, CDK2/Cyclin A2; assay: Inhibition of human CDK2/Cyclin A2 using PKTPKKAKKL as substrate by PK/LDH spectrophotometric analysis; type: protein-complex assay
[6] = Cytotoxicity against mouse GC-1 cells after 72 hrs by MTT assay; type: functional, cell-based; details: GC-1, 72 h
Summary of the method: (§2)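 Cells kept in RPMI or DMEM with 10% FBS at 37 °C, 5% CO₂ and allowed to attach overnight; 72 h with increasing inhibitor concentrations; then 1 mg/mL MTT for 3 h, DMSO solubilisation, OD read at 540 nm. Testis lines had culture conditions adapted to them. Dose-response in triplicate, 9 concentrations between 0.02 and 100 μM, averaged.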

[7] = Cytotoxicity against mouse TM4 cells after 72 hrs by MTT assay; type: functional, cell-based; details: TM4, 72 h; summary of the method: as §2
[8] = Cytotoxicity against mouse GC-2 cells after 72 hrs by MTT assay; type: functional, cell-based; details: GC-2, 72 h; summary of the method: as §2
MDA-MB-468 = assay: Cytotoxicity against human MDA-MB-468 cells after 72 hrs by MTT assay; type: functional, cell-based; details: MDA-MB-468, 72 h; summary of the method: as §2

Q: What does the source list for `Nc1cccc(C(=O)c2sc(Nc3ccc(S(N)(=O)=O)cc3)nc2N)c1`?
A: IC50 (CDK2/Cyclin A2 [1]): 70 nM; IC50 (BT-549): > 10 µM; IC50 [2]: > 10 µM; IC50 (SW872): > 10 µM; IC50 (MCF7): > 10 µM; IC50 (HOS-TE85): > 10 µM; IC50 [3]: > 10 µM; IC50 (U-266): 5.5 µM; IC50 [4]: 6.8 µM; IC50 (MDA-MB-231): > 10 µM; IC50 (SK-UT-1): > 10 µM; IC50 (T47D): 5.8 µM; IC50 (SK-ES1): 9.8 µM; IC50 (A673): 8.8 µM; IC50 (SK-BR-3): 4.1 µM

Q: For `Nc1nc(Nc2ccccc2)sc1C(=O)c1ccc2ccccc2c1`, which IC50 (CDK2/Cyclin A2 [5]) is on record?
A: > 100 µM

Q: Which IC50 (CDK2/Cyclin A2 [5]) does the source give for `C=CCNc1nc(N)c(C(=O)c2ccc(Cl)s2)s1` here?
A: 12 µM

Q: For `Nc1nc(Nc2ccc(S(N)(=O)=O)cc2)sc1C(=O)c1cccc(O)c1`, which IC50 (CDK2/Cyclin A2 [5]) is on record?
A: 1.5 µM

Q: With `NC(=O)c1sc(Nc2ccccc2)nc1N` as the compound, how does the IC50 [6] read?
A: > 60 µM

Q: And the IC50 [7]?
A: > 60 µM

Q: What about the IC50 [8] of the same compound?
A: > 60 µM

Q: And the IC50 (CDK2/Cyclin A2 [5])?
A: > 100 µM

Q: Which IC50 (CDK2/Cyclin A2 [5]) does the source give for `C=CCNc1nc(N)c(C(=O)Nc2cc(C)no2)s1` here?
A: > 100 µM

Q: With `CNc1nc(N)c(C(=O)c2ccccc2)s1` as the compound, how does the IC50 (CDK2/Cyclin A2 [5]) read?
A: 95 µM

Q: For `Nc1nc(Nc2ccccc2)sc1C(=O)c1cccnc1`, which IC50 (CDK2/Cyclin A2 [1]) is on record?
A: 650 nM

Q: What about the IC50 [6] of the same compound?
A: 5.9 µM

Q: What about the IC50 [7] of the same compound?
A: 5.5 µM

Q: What about the IC50 [8] of the same compound?
A: 9.5 µM

Q: Which IC50 (CDK2/Cyclin A2 [5]) does the source give for `CCOC(=O)c1sc(Nc2ccccc2)nc1N` here?
A: > 100 µM

Q: For `C=CCNc1nc(N)c(C(=O)c2ccccn2)s1`, which IC50 (CDK2/Cyclin A2 [5]) is on record?
A: 33 µM

Q: For `Nc1nc(NC2CCNCC2)sc1C(=O)c1cccnc1`, which IC50 (CDK2/Cyclin A2 [5]) is on record?
A: 43 µM

Q: With `Nc1nc(Nc2ccc(C(=O)O)cc2)sc1C(=O)c1cccnc1` as the compound, how does the IC50 (CDK2/Cyclin A2 [5]) read?
A: 4 µM

Q: For `CC(C)(C)OC(=O)N1CCC(Nc2nc(N)c(C(=O)c3cccnc3)s2)CC1`, which IC50 (CDK2/Cyclin A2 [5]) is on record?
A: 3.5 µM

Q: Which IC50 (CDK2/Cyclin A2 [5]) does the source give for `Nc1nc(Nc2ccc(C(F)(F)F)cc2)sc1C(=O)c1ccccc1` here?
A: > 100 µM

Q: For `Nc1nc(Nc2ccc(S(N)(=O)=O)cc2)sc1C(=O)c1cc(C(F)(F)F)cc(C(F)(F)F)c1`, which IC50 (CDK2/Cyclin A2 [5]) is on record?
A: 25 µM

Q: For `C=CCNc1nc(N)c(C(=O)c2ccccc2)s1`, which IC50 (CDK2/Cyclin A2 [5]) is on record?
A: 15 µM

Q: With `C=CCNc1nc(N)c(C(=O)c2cccc([N+](=O)[O-])c2)s1` as the compound, how does the IC50 (CDK2/Cyclin A2 [5]) read?
A: 2.9 µM

Q: Which IC50 [6] does the source give for `Nc1nc(NC2CCCCC2)sc1C(=O)c1ccccc1` here?
A: 9.2 µM

Q: What about the IC50 [7] of the same compound?
A: 9.3 µM

Q: And the IC50 [8]?
A: 8.2 µM

Q: What about the IC50 (CDK2/Cyclin A2 [5]) of the same compound?
A: 1.3 µM

Q: For `Nc1nc(Nc2ccccc2)sc1C(=O)c1ccccc1`, which IC50 (CDK2/Cyclin A2 [1]) is on record?
A: 930 nM

Q: And the IC50 [6]?
A: 11 µM

Q: What about the IC50 [7] of the same compound?
A: 12 µM

Q: And the IC50 [8]?
A: 11 µM

Q: For `C=CCNc1nc(N)c(C(=O)c2ccc(C)cc2)s1`, which IC50 (CDK2/Cyclin A2 [5]) is on record?
A: 37 µM

Q: With `Nc1nc(Nc2ccccc2)sc1C(=O)c1cc(C(F)(F)F)cc(C(F)(F)F)c1` as the compound, how does the IC50 (CDK2/Cyclin A2 [5]) read?
A: > 100 µM

Q: With `Nc1nc(Nc2ccc(S(N)(=O)=O)cc2)sc1C(=O)c1cccc([N+](=O)[O-])c1` as the compound, how does the IC50 (CDK2/Cyclin A2 [1]) read?
A: 70 nM

Q: And the IC50 [6]?
A: 22 µM

Q: And the IC50 [7]?
A: 4 µM

Q: And the IC50 [8]?
A: 20 µM

Q: Which IC50 (CDK2/Cyclin A2 [5]) does the source give for `C=CCNc1nc(N)c(C(=O)C(C)(C)C)s1` here?
A: > 100 µM

Q: For `CC(=O)c1sc(Nc2ccccc2)nc1N`, which IC50 (CDK2/Cyclin A2 [5]) is on record?
A: > 100 µM

Q: With `CN(C)/C=C/C(=O)c1sc(Nc2ccc(S(N)(=O)=O)cc2)nc1N` as the compound, how does the IC50 (CDK2/Cyclin A2 [5]) read?
A: > 100 µM

Q: For `Nc1nc(Nc2ccccc2)sc1C(=O)c1cccc(Cl)c1`, which IC50 (CDK2/Cyclin A2 [5]) is on record?
A: 99 µM

Q: For `Nc1nc(Nc2ccccc2)sc1C(=O)c1cccc(F)c1`, which IC50 [6] is on record?
A: 3.6 µM

Q: What about the IC50 [7] of the same compound?
A: 5.1 µM

Q: And the IC50 [8]?
A: 4.1 µM

Q: What about the IC50 (CDK2/Cyclin A2 [5]) of the same compound?
A: 1.6 µM

Q: Which IC50 (CDK2/Cyclin A2 [5]) does the source give for `C=CCNc1nc(N)c(C(=O)c2ccc([N+](=O)[O-])cc2)s1` here?
A: 41 µM

Q: With `Nc1nc(Nc2ccc(S(N)(=O)=O)cc2)sc1C(=O)c1ccc2ccccc2c1` as the compound, how does the IC50 (BT-549) read?
A: > 10 µM

Q: And the IC50 [2]?
A: > 10 µM

Q: What about the IC50 (SW872) of the same compound?
A: > 10 µM

Q: What about the IC50 (MCF7) of the same compound?
A: 5.9 µM

Q: And the IC50 (HOS-TE85)?
A: 9.7 µM

Q: What about the IC50 [3] of the same compound?
A: 5.3 µM

Q: And the IC50 (U-266)?
A: 7.9 µM

Q: And the IC50 [4]?
A: 4.3 µM

Q: And the IC50 (MDA-MB-231)?
A: > 10 µM

Q: What about the IC50 (T47D) of the same compound?
A: 4.5 µM

Q: What about the IC50 (SK-ES1) of the same compound?
A: 4.8 µM

Q: What about the IC50 (A673) of the same compound?
A: 3.7 µM

Q: And the IC50 (SK-BR-3)?
A: 6.1 µM

Q: And the IC50 (MDA-MB-468)?
A: 5.5 µM

Q: What about the IC50 (CDK2/Cyclin A2 [5]) of the same compound?
A: 82 µM

Q: For `Nc1nc(Nc2ccccc2)sc1C(=O)c1cccc(C(F)(F)F)c1`, which IC50 (CDK2/Cyclin A2 [5]) is on record?
A: > 100 µM

Q: For `Nc1nc(Nc2ccc(S(N)(=O)=O)cc2)sc1C(=O)c1cccc(C(F)(F)F)c1`, which IC50 (CDK2/Cyclin A2 [1]) is on record?
A: 570 nM

Q: Which IC50 (CDK2/Cyclin A2 [5]) does the source give for `COC(=O)c1ccccc1C(=O)c1sc(Nc2ccc(S(N)(=O)=O)cc2)nc1N` here?
A: 32 µM

Q: With `C=CCNc1nc(N)c(C(=O)c2ccc(Cl)cc2)s1` as the compound, how does the IC50 (CDK2/Cyclin A2 [5]) read?
A: > 100 µM
